Screens from PubChem.
Sampled rows, rich in hits. Any-hit rate of the full collection: about 2.4%.
bCat nuc transl: modulators of beta-catenin nuclear translocation; HeLa beta-catenin nuclear translocation, immunofluorescence imaging; nuclear translocation activity, % at 5 µM; 190,000 tested, 0.3% active;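 active = nuclear translocation activity above 50% at 5 µM, with a well cell count of 50 or more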;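 note: per-cell ratio of nuclear to cytoplasmic median beta-catenin stain intensity; plate controls were DMSO negative control for no effect and GSK-3 inhibitor IX positive control for full effect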
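test system = HeLa cells, endogenous beta-catenin | dosing = single 5 µM dose plus 0.02–20 µM confirmation series | times = compound treatment 24 h, 37°C, 5% CO2 | technique = beta-catenin immunofluorescence imaging with DAPI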
MT stabilizer: microtubule stabilization, imaging screen | % tubulin-high responders, % at 10 µM | 200,000 tested, 0.83% active | HeLa tubulin immunostaining HCS, 24 h; share of cells brighter than vehicle mean+2SD;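 active = plate Z-score above 3 for both tubulin-high and condensed-nucleus cell shares, with cell loss under 80%, at 10 µM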;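 note: anti alpha tubulin signal scored within the nucleus-defined area of each cell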
STAT3 act-1: activators of IL-6 induced STAT3 signaling; U3A cells, IL-6 STAT3-luciferase reporter, luminescence; 100% = signal with IL-6 EC80 alone; activation (% of control), % at 5.6 µM; 190,000 tested, 0.91% active; AID 871;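 active = activation above the screen-wide mean of compound activation plus 3 SD, cut at about 130% in these data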;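 note: 0% = background luminescence of wells with medium and substrate only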
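Material: STAT3-luciferase reporter U3A cells; Probe or stimulus: IL-6 (33 ng/mL); Incubation: compound pre-incubation 1 h before IL-6, then 6 h stimulation at 37 °C; Technique: luminescence from STAT3-driven luciferase reporter; Evaluation: % activation versus median of IL-6-stimulated wells; Controls: IL-6-only high control.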
STAT3 inh: reduces IL-6 driven STAT3 reporter signal | U3A cells, IL-6 STAT3-luciferase reporter, luminescence; host cell line lacks STAT1 | inhibition, % at 5.5 µM | 190,000 tested, 0.89% active;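 active = inhibition above the mean inhibition across all screened compounds plus 3 SD, cut at about 44% in these data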;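 note: 0% = DMSO only wells and 100% = 100 µM nifuroxazide control wells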
STAT1 blocker: reduces IFN-gamma driven STAT1 reporter signal; 200,000 tested, 0.35% active; NIH 3T3 STAT1-luciferase reporter, luminescence; inhibition, % at 5.5 µM;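 active = inhibition above a set limit, the mean inhibition across all tested compounds plus 3 SD, cut at about 34% in these data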;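 note: 0% = IFN-gamma with DMSO and 100% = IFN-gamma with 300 µM nifuroxazide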
STAT3 act-2: confirmation of STAT3 signaling activators; shares compounds with STAT3 act-1; 1,200 tested, 64% active; potentiation (% of control), % at 5.7 µM; U3A STAT3-luciferase reporter, IL-6 potentiation, luminescence; U3A cells lack STAT1; 100 means same as IL-6 alone;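 active = percent activation of the STAT3 luciferase reporter above a set limit taken from the earlier primary screen, cut at about 130% in these data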;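 note: 0% = background signal of medium plus substrate and 100% = median of IL-6 with DMSO wells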
NFkB act STAT3ct: activates NF-kappaB, counter-screen to STAT3 activators; shares compounds with STAT3 act-1; human cells, NF-kappaB reporter activation; activation (% of control), % at 5.7 µM; 1,200 tested, 11% active; AID 1309; in the data active = activation above about 120%;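 note: reporter induced by TNF-alpha stimulation; 100% = median of stimulated DMSO wells and 0% = no signal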
STAT1 act: STAT1 activation in STAT3 activator counter-screen | shares compounds with STAT3 act-1 | NIH 3T3 STAT1-luciferase reporter, IFN-gamma, luminescence | activation (% of control), % at 5.7 µM | 1,200 tested, 13% active;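 active = activation above the solvent-only control well mean plus 3 SD, set per screening run, cut at about 120% in these data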;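 note: 100% = IFN-gamma with DMSO median signal so 100% means no change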
Starred values were filed as active, the others as inactive; nt = no result given.

SMILES	bCat nuc transl	MT stabilizer	STAT3 act-1	STAT3 inh	STAT1 blocker	STAT3 act-2	NFkB act STAT3ct	STAT1 act
CC(C)(C)c1ccc(NC(=O)N2CCN(c3ccc([N+](=O)[O-])cn3)CC2)cc1	2	nt	nt	nt	nt	nt	nt	nt
Cc1ccccc1N=Nc1c(C)[nH]n(-c2ccccc2)c1=O	0	2	108	-4	-16	nt	nt	nt
O=C(NCc1ccc2c(c1)OCO2)c1ccccn1	-2	3	107	-7	2	nt	nt	nt
CCn1c(=NC(=O)c2ccco2)sc2cccc(F)c21	-3	4	144*	-48	-24	130	114	125*
Cc1ccc(NCC(=O)N/N=C/c2cc3ccccc3nc2Cl)cc1	-2	3	178*	-90	9	171*	113	107
COc1cccc(N2CC(=O)N(NC(=O)CSc3nc(C)cc(C)c3C#N)CC2=O)c1	nt	2	89	17	10	nt	nt	nt
CC(=O)Nc1ccc(/C=N/N2CCCCC2)cc1	-1	5	110	-8	-41	nt	nt	nt
Cc1ccc2cn[nH]c2c1[N+](=O)[O-]	-1	2	124	-15	1	nt	nt	nt
CCC(=O)Oc1oc(-c2ccccc2)nc1C=Nc1ccccc1OC	0	3	144*	-50	-1	129	115	99
CC(=O)Nc1ccc(NC(=O)CCCSc2nc3ccccc3s2)cc1	6	3	140*	-46	-1	129	104	98
O=C(N/N=C/c1cccs1)c1cc(-c2ccncc2)nc2ccccc12	61*	5	138*	-40	-9	102	125*	106
CCc1ccc(NC(=S)N2CCNC(=O)C2CC(=O)OC)cc1 (stereo unspecified)	-6	2	105	1	-5	nt	nt	nt
CC(C)c1ccc(NC(=O)c2ccc(NS(C)(=O)=O)cc2)cc1	9	1	79	27	-16	nt	nt	nt
CN1CCN(C(=O)CNc2ccc(C(F)(F)F)cc2[N+](=O)[O-])CC1	-2	1	162*	-74	0	157*	103	101
COc1cc2c(cc1OC)N1C(=O)CC(OCC(=O)O)C3C4CC5(CCN5C(=O)C4=O)C2C31 (stereo unspecified)	-1	1	101	5	1	nt	nt	nt
CC1CCCN(C(=O)c2cc3c(-c4ccc(Cl)cc4)nn(C)c3s2)C1 (stereo unspecified)	2	6	119	-18	-1	nt	nt	nt
CCNc1ccc(Br)cc(C(=O)/C=C/c2c(Cl)cccc2Cl)c1=O	7	38	131	-33	21	nt	nt	nt
N#CC1=C(N)Oc2n[nH]c(-c3cccs3)c2C1c1cccs1 (stereo unspecified)	6	1	176*	-89	24	114	116	72
CSc1nc(/C=C2\C=Nc3ccccc32)c(O)n1C	1	2	146*	-55	0	155*	111	103
CCOc1ccc(N(CC(=O)Nc2ccc(C)cc2)S(=O)(=O)c2c(C)[nH]c(=O)[nH]c2=O)cc1	1	nt	nt	nt	nt	nt	nt	nt
COC(=O)c1ccc(C(=O)OC)c(=O)[nH]1	0	nt	nt	nt	nt	nt	nt	nt
Cc1ccc2oc(-c3cccc(NC(=O)Cc4cccs4)c3)nc2c1	nt	2	80	26	-21	nt	nt	nt
COC(=O)c1c(NC(=O)c2ccc(Br)s2)sc2c1CCC2	1	4	137*	-43	-4	123	105	98
CCOc1cc(N2CCOCC2)c(OCC)cc1NC(=O)COc1ncnc2ccccc12	nt	1	151*	-50	-6	154*	107	104
O=C1CC(Nc2ccc3ccccc3c2)C(=O)N1Cc1ccccc1 (stereo unspecified)	-3	1	138*	-36	-5	135*	104	103
COc1ccc(N)cc1-n1cnnn1	0	2	105	2	13	nt	nt	nt
Cc1cc(C)cc(C(=O)N2CCN(c3ccccn3)CC2)c1	1	1	81	24	0	nt	nt	nt
